Experimental data taken from ChEMBL document CHEMBL4330106, “A new class of pentapeptide KISS1 receptor agonists with hypothalamic-pituitary-gonadal axis activation” (Bioorg Med Chem Lett, 2019).
Active and inactive are the calls of the source. No cut-off for these calls is given here. Square brackets hold non-standard residues; d marks the D form. Peptide text beside a SMILES is read from it. Arg(Me) = CNC(=N)NCCC[C@H](N)C(=O)O; d4Pal = N[C@H](Cc1ccncc1)C(=O)O; azaGly = NNC(=O)O

How the values were obtained:
[1] = Stability in Sprague-Dawley rat serum assessed as parent compound remaining at 10 ug/ml measured immediately by LC-MS/MS analysis; format: ADME, cell-free; conditions: read-out: Stability
Method in brief: (§1)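 10 µL of 10 μg/mL aqueous peptide stock added to 990 μL pre-warmed SD rat serum (final 0.1 μg/mL), 37 °C. Aliquots taken at 0, 5, 15, 30, 60, 120 min. Quenched with formic acid/methanol and acetonitrile, centrifuged, internal standard added, quantified by LC/MS/MS. Result is percent remaining; n = 2.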

[2] = Stability in Sprague-Dawley rat serum assessed as parent compound remaining at 10 ug/ml measured after 15 mins by LC-MS/MS analysis; format: ADME, cell-free; conditions: read-out: Stability; method in brief: as §1
[3] = Stability in Sprague-Dawley rat serum assessed as parent compound remaining at 10 ug/ml measured after 30 mins by LC-MS/MS analysis; format: ADME, cell-free; conditions: read-out: Stability; method in brief: as §1
[4] = biological target: KiSS-1 receptor (Rattus norvegicus, UniProt Q924U1); experiment: Agonist activity at rat KISS1R
[5] = biological target: KiSS-1 receptor (Homo sapiens, UniProt Q969F8); experiment: Agonist activity at human KISS1R expressed in CHO cells assessed as increase in calcium mobilization measured at 2 secs interval for 2 mins by fluo-4 NW dye based FLIPR assay; format: functional, cell-based
Method in brief: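 Ligand-induced Ca2+ rise in CHO cells expressing human KISS1R, read on a fluorometric imaging plate reader (FLIPR); agonist potency reported as EC50 (nM).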

[6] = Stability in Sprague-Dawley rat serum assessed as parent compound remaining at 10 ug/ml measured after 120 mins by LC-MS/MS analysis; format: ADME, cell-free; conditions: read-out: Stability; method in brief: as §1
[7] = Stability in Sprague-Dawley rat serum assessed as parent compound remaining at 10 ug/ml measured after 5 mins by LC-MS/MS analysis; format: ADME, cell-free; conditions: read-out: Stability; method in brief: as §1
[8] = Stability in Sprague-Dawley rat serum assessed as parent compound remaining at 10 ug/ml measured after 60 mins by LC-MS/MS analysis; format: ADME, cell-free; conditions: read-out: Stability; method in brief: as §1
[9] = Solubility of the compound in water; format: physicochemical
[10] = Solubility of the compound in saline; format: physicochemical
[11] = Retention time of the compound by reverse-phase HPLC method; format: physicochemical
Method in brief: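 RP-HPLC on C18 monolith column. Linear gradient of 0.1% TFA water / 0.1% TFA acetonitrile, A/B 95/5 to 35/65 over 10 min, 3.0 mL/min.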

[12] = system: Rattus norvegicus; experiment: Suppression of plasma testosterone level in Crl:CD(SD) rat at 5 to 20 nmol/hr administered via subcutaneous osmotic pumps measured after 6 days by radioimmunoassay; format: ADME, organism-based; conditions: in vivo, sc, 144 h
Method in brief: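 Five 9-week-old male Crl:CD (SD) rats per group received continuous subcutaneous infusion by osmotic pump for 6 days: leuprolide 2 nmol/h, or test peptide 5, 10, 20 nmol/h from 5–20 mM aqueous solution. Plasma testosterone measured by radioimmunoassay. Distilled-water control; Dunnett's test; mean ± SD.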

[13] = Drug uptake in Crl:CD(SD) rat plasma administered via subcutaneous osmotic pumps every 1 hr after 6 days by LC/MS analysis; format: ADME, cell-free; conditions: sc, 144 h
Method in brief: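 9-week-old male Crl:CD (SD) rats (five per group) implanted subcutaneously with osmotic pumps of 5, 10 or 20 mM aqueous peptide, delivering 5, 10, 20 nmol/h for 6 days. Steady-state plasma measured by LC/MS after protein precipitation with organic solvent; mean ± SD.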

[14] = system: Rattus norvegicus; experiment: Stimulation of plasma luteinizing hormone release in sc dosed Crl:CD(SD) rat administered as single bolus dose measured after 1 to 8 hrs; format: functional, organism-based
Method in brief: (§2)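 Single subcutaneous bolus of 10, 100 or 1000 nmol/kg in 9-week-old male Crl:CD (SD) rats, n = 5, saline vehicle. Plasma LH measured 1, 2, 4 and 8 h post-dose. AUC0–8h (ng·h/mL) calculated per rat. One-tailed Williams' test versus vehicle; mean ± SD.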

[15] = system: Rattus norvegicus; experiment: Increase in plasma luteinizing hormone AUC (0 to 8 hrs) in Crl:CD(SD) rat at 100 nmol/kg, sc administered as single bolus dose; format: functional, organism-based; method in brief: as §2
[16] = Half life in Sprague-Dawley rat serum at 10 ug/ml by LC-MS/MS analysis; format: ADME, cell-free; method in brief: as §1

Sequence of KiSS-1 receptor (Homo sapiens, UniProt Q969F8) (Q969F8 whole entry): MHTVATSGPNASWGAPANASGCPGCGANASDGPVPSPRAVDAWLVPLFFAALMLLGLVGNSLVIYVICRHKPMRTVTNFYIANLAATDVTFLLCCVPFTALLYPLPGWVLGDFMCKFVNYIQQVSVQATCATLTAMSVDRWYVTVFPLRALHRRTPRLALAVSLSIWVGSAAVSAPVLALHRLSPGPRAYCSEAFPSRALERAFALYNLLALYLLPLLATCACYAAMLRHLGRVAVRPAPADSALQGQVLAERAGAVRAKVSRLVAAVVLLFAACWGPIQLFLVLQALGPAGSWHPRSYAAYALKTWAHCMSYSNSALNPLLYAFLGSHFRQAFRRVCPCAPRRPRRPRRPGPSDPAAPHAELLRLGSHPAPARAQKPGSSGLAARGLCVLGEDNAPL
Sequence of KiSS-1 receptor (Rattus norvegicus, UniProt Q924U1) (Q924U1 whole entry): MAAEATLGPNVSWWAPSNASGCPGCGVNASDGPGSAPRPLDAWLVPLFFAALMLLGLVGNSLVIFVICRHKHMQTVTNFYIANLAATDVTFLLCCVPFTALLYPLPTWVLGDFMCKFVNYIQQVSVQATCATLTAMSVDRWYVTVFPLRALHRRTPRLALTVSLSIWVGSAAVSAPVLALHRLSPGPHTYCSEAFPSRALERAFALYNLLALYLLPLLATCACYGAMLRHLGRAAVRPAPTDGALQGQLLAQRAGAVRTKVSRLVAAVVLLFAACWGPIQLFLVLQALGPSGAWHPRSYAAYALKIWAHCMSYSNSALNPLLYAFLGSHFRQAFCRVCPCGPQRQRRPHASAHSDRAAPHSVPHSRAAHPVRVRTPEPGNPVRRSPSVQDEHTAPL

Structure (SMILES)	remaining at 0 min, 10 ug/ml [1]	remaining at 0.25 h, 10 ug/ml [2]	remaining at 0.5 h, 10 ug/ml [3]	EC50 [4]	EC50 [5]	remaining at 2 h, 10 ug/ml [6]	remaining at 5 min, 10 ug/ml [7]	remaining at 1 h, 10 ug/ml [8]	solubility [9]	solubility [10]	Retention_time [11]	Activity [12]	Drug uptake [13]	Activity [14]	Activity [15]	half-life at 10 ug/ml [16]
CNC(=N)NCCC[C@H](NC(=O)[C@H](CC(C)C)NC(=O)NNC(=O)[C@H](Cc1ccccc1)NC(=O)[C@H](CO)NC(=O)[C@H](CC(N)=O)NC(=O)[C@@H](Cc1ccncc1)NC(=O)[C@H](N)Cc1ccc(O)cc1)C(=O)N[C@@H](Cc1ccccc1)C(N)=O [KISS1-305] (H-[dY][d4Pal]NSF[azaGly]L[Arg(Me)]F-NH2)	100%	97%	95%	0.17 nM	0.27 nM	70%	98%	89%								
CNC(=N)NCCC[C@H](NC(=O)[C@H](CC(C)C)NC(=O)NNC(=O)[C@H](Cc1ccccc1)NC(=O)c1ccccc1)C(=O)N[C@@H](Cc1c[nH]c2ccccc12)C(N)=O	100%	97%	99%		0.024 nM	91%	98%	95%	< 10000 µg/mL	< 100 µg/mL	6.29 min					
CNC(=N)NCCC[C@H](NC(=O)[C@H](CC(C)C)NC(=O)NNC(=O)[C@H](Cc1ccccc1)NC(=O)c1ccncc1)C(=O)N[C@@H](Cc1c[nH]c2ccccc12)C(N)=O				1.2 nM	0.068 nM				> 20000 µg/mL	> 1000 µg/mL	4.48 min	Non-Toxic	Dose-dependent effect	Dose-dependent effect	Active	
CC(C)C[C@H](NC(=O)CNC(=O)[C@H](Cc1ccccc1)NC(=O)[C@H](CO)NC(=O)[C@H](CC(N)=O)NC(=O)[C@H](Cc1c[nH]c2ccccc12)NC(=O)[C@H](CC(N)=O)NC(=O)[C@@H](N)Cc1ccc(O)cc1)C(=O)N[C@@H](CCCNC(=N)N)C(=O)N[C@@H](Cc1ccccc1)C(N)=O [KISSPEPTIN-10]	100%	< 0.5%	< 0.5%		0.087 nM	< 0.5%	1.5%	< 0.5%								< 5 min
